Most compounds without a hit are left out; they make up all but 3.3% or so of the library.
ABHD4 inh: inhibitors of mouse ABHD4; Q8VD66; purified mABHD4, FP-Rh probe fluorescence polarization; inhibition, % at 8.92 µM; 370,000 tested, 0.54% active;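 active = inhibition exceeding the mean over every tested compound plus 3 SD, cut at about 30% in these data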;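 note: 0% = plate median of compound wells and 100% = S159A mutant with DMSO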
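Assay system: Wild-type mouse ABHD4 protein | Medium: HEPES pH 7.0 buffer, 150 mM NaCl, 0.01% Pluronic F-127 | Incubation: Enzyme–compound pre-incubation 45 min, then probe 60 min, both 25 °C | Technique: Fluorescence polarization with parallel and perpendicular emission, 525/598 nm | Evaluation: % inhibition of FP-Rh probe binding versus controls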
rCAG binder: r(CAG) repeat RNA binding; 370,000 tested, 1.3% active; AID 651821; inhibition, % at 3 µM; TO-PRO-1 dye displacement fluorescence;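 active = inhibition above the plate cutoff, the mean of all test compounds on that plate plus 3 SD, cut at about 35% in these data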;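 note: 0% = DMSO alone and 100% = 100 µM mitoxantrone as full dye displacement; higher means more dye released from RNA so lower well fluorescence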
PRMT1 FP inh: blocks human protein arginine methyltransferase 1; Q99873; recombinant PRMT1, activity-based probe fluorescence polarization; inhibition, % at 2.79 µM; 370,000 tested, 1.3% active; AID 652257;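 active = inhibition above about 21% made by adding two undisclosed values, limit read from the data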
Target sequence (Q99873 whole entry, looked up): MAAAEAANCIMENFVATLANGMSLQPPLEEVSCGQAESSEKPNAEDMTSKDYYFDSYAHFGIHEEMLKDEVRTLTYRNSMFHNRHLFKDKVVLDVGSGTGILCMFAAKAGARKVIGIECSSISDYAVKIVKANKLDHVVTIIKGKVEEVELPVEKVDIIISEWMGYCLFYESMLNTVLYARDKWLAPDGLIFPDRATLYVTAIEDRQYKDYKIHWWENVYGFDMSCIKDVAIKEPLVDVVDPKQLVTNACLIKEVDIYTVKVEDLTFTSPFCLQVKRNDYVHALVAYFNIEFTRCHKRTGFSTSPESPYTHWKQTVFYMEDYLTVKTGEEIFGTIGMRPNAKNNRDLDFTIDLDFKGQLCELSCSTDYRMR
TCR-CD3 inh: blocks the human TCR-CD3 interaction; TAMRA-labeled TCR probe fluorescence, biochemical; inhibition, % at 9.4 µM; 360,000 tested, 0.37% active; in the data active = inhibition above about 19%;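 note: recombinant mutant TCR 2C K166C tagged with TAMRA read by polarization; 0% = receptor in buffer alone and 100% = receptor with positive control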
SIAE inh: blocks human sialic acid acetylesterase | Q9HAT2 | 370,000 tested, 0.69% active | inhibition, % at 9.66 µM | SIAE FP-Rh probe binding, fluorescence polarization | AID 1053197;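 active = inhibition above a cutoff: mean of compounds within the control limits plus 3 SD of those, cut at about 17% in these data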;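 note: 0% = plate median of compound wells and 100% = probe without SIAE protein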
PRMT1 inh conf: confirmation of human PRMT1 inhibitors | inhibition, % at 2.79 µM | 3,300 tested, 42% active | shares compounds with PRMT1 FP inh | recombinant His-PRMT1, activity-based probe fluorescence polarization | AID 687036;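 active = mean inhibition across replicates above the hit cutoff derived for the earlier primary screen, cut at about 22% in these data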
The depositor's hits bear a star; / = no result given.

SMILES | ABHD4 inh | rCAG binder | PRMT1 FP inh | TCR-CD3 inh | SIAE inh | PRMT1 inh conf
COC(=O)c1cc(N2CCN(C)CC2)nc2ccccc12 | 7 | -76 | 83* | 8 | -2 | 5
CC(=O)OCC1=C(C(=O)O)N2C(=O)C(NC(=O)c3ccc(COc4c(C)cccc4Cl)o3)C2SC1 (stereo unspecified) | 3 | 26 | 47* | 2 | -12 | 18
COc1ccc(N2C(=O)CC(n3c(CCCCO)nc4ccccc43)C2=O)cc1 (stereo unspecified) | -4 | 1 | 25* | -3 | 4 | 19
O=c1[nH]sc2ccccc12 | 5 | -2 | 72* | 2 | 8 | 86*
Cc1ccc(F)cc1NC(=O)CSCc1nc2sc(C)c(C)c2c(=O)[nH]1 | 6 | 6 | 34* | 9 | 6 | 38*
CNc1ccccc1/C(O)=C(\C#N)C(=O)NCc1cccs1 | -4 | 1 | -5 | / | 3 | /
COC(=O)C1=C(C(=O)OC)[C@@]2([C@@H](Cc3ccc(C)cc3)Nc3ccccc3)C=C[C@@H]1O2 | -1 | / | 12 | / | 9 | /
Cc1nc2ccc(S(=O)(=O)NCC(=O)NCc3ccc4c(c3)OCO4)cc2s1 | -8 | 4 | 49* | 7 | -9 | 1
CN(C)C(CNC(=O)c1ccc(NC(=O)CC#N)cc1)c1ccccc1 (stereo unspecified) | -8 | 10 | -5 | 3 | 2 | /
COc1ccccc1CCNC(=O)CSc1nc(-c2ccco2)cc(C(F)(F)F)n1 | 0 | 1 | 2 | -7 | -1 | /
Nn1c(SCc2ccc([N+](=O)[O-])cc2)nnc1-c1n[nH]c2c1CCC2 | 6 | 3 | 1 | / | -6 | /
Cc1ccc(-c2nc3ccccn3c2Nc2ccccc2)o1 | 14 | -1 | 49* | -5 | 7 | 0
COc1ccc(OC(=O)COc2ccc(C)cc2)cc1 | -3 | 0 | 4 | 2 | -1 | /
C=CCn1c(SCC(C)=O)nc2scc(-c3ccc(C)o3)c2c1=O | 1 | 0 | 25* | -6 | -4 | 10
CC(/C=C1\SC(=O)N(CCCC(=O)O)C1=O)=C\c1ccccc1 | 5 | 10 | 2 | 1 | 10 | /
NC(=O)CC(NC(=O)c1ccccc1)c1ccc(N2CCN(c3ccccc3)CC2)c([N+](=O)[O-])c1 (stereo unspecified) | -3 | -2 | -1 | -2 | -6 | /
O=C(Nc1ccc2ccccc2c1)NC1CCCCN(Cc2ccc(Cl)cc2)C1=O (stereo unspecified) | 0 | 7 | -1 | / | 1 | /
COc1cccc(CCC(=O)N2CCC(n3nccc3NC(=O)CC(C)C)CC2)c1 | 2 | -4 | -2 | -3 | -4 | /
S=P(N1CC1)(N1CC1)N1CC1 | -7 | 2 | 40* | 6 | 7 | 10
NC(=O)c1c(NC(=O)C2CCCO2)sc2c1CCC2 (stereo unspecified) | -1 | 5 | 1 | 3 | -7 | /
CN(C(=O)NC1CCCCC1)[C@H]1C[C@H]2c3[nH]c4ccccc4c3CCN2C(=O)[C@H]1CO | 7 | 25 | 33* | 14 | -2 | 1
COC(=O)[C@@]12CCCCC3=C1N(CCC3)C(=O)[C@H]2CC(=O)NCCCCc1ccccc1 | 2 | -3 | 0 | / | 7 | /
COc1cccc(NC(=O)CSc2ccc(-c3ccco3)nn2)c1 | 11 | 17 | 42* | 7 | 4 | 4
Fc1cccc(CNC2CCC23CCC(c2ccccc2)CC3)c1 (stereo unspecified) | 3 | / | -9 | / | -5 | /
Cc1cccc2sc(NC(=O)Cn3cccc3)nc12 | -11 | 19 | 33* | -5 | -1 | 19
SMILES | ABHD4 inh | rCAG binder | PRMT1 FP inh | TCR-CD3 inh | SIAE inh | PRMT1 inh conf
COc1cc(NS(=O)(=O)c2ccc(NC(=S)NC(C)=O)cc2)nc(OC)n1 | -10 | 11 | -6 | -2 | -7 | /
Cc1ccc(NN2C(=O)C=C(c3ccccc3)C2=O)cc1 | 21 | 2 | 35* | 3 | 2 | 15
C=CS(=O)(=O)c1sc(Cl)c(N2CCOCC2)c1[N+](=O)[O-] | 10 | 7 | 68* | 0 | 7 | 82*
Cc1ccc(NC(=O)CSc2nnc(-c3cccnc3)n2Cc2ccco2)cc1C | 2 | 5 | 10 | / | 0 | /
O=Cc1s/c(=N\S(=O)(=O)c2ccccc2)n(CCCCl)c1Cl | 3 | 4 | 43* | 4 | -6 | 37*
CCN(CC)C(=O)CSc1nc2ccccc2c(=O)n1-c1cccc(OC)c1 | -12 | 0 | 3 | 4 | 2 | /
C=CC(=O)NC1CCCCN(CC)C1=O (stereo unspecified) | -1 | 15 | 5 | / | -6 | /
COc1ccc2c3c(ccc2c1)C(=O)/C(=C/O)CC3 | 27 | 18 | 30* | 5 | 6 | 24*
CC1(C)Cc2c(c(N3CCOCC3)nc3sc(C(=O)Nc4ccc(Cl)cc4)c(N)c23)CO1 | -14 | 24 | 53* | -11 | -4 | 1
Cc1cc(C)c(Cn2cnc(-c3ccc([N+](=O)[O-])cc3)c2)c(C)c1 | -11 | 10 | 46* | -8 | 1 | -6
CCCCCOc1ccc(C(=O)CCN2CCOCC2)cc1 | 0 | -9 | 26* | -3 | -1 | 2
COC(=O)C1Sc2[nH]c(=O)sc2C(c2ccc(Cl)cc2)C1C(=O)OC (stereo unspecified) | 6 | 12 | 2 | -1 | -1 | /
Cc1ccc(/C(C#N)=C\c2ccc(N3CCOCC3)o2)cc1 | 4 | 15 | 27* | -10 | 8 | 11
COc1ccc(C(CCN2CCOCC2)c2c(O)cc(OC)cc2OC)cc1 (stereo unspecified) | 3 | -6 | 5 | -3 | -4 | /
COc1cccc(Nc2n[nH]c(=S)s2)c1 | 0 | 3 | 43* | 8 | 5 | 36*
Cc1ccc(NS(=O)(=O)c2ccc(Cl)s2)nc1 | 0 | 3 | 1 | 5 | -2 | /
COc1ccccc1-c1cc(NC=O)c2ncc(-c3cccc(C(F)(F)F)c3)n2c1 | 1 | 6 | 3 | -3 | -5 | /
CC(=O)NNC(=O)C(O)(c1ccccc1)c1ccccc1 | -3 | -3 | 0 | 3 | 1 | /
CC(Oc1ccc2c(-c3ccccc3)cc(=O)oc2c1)C(=O)NC(Cc1c[nH]c2ccc(O)cc12)C(=O)O (stereo unspecified) | 12 | 33 | 5 | 8 | 17 | /
O=C(CSc1nnc2ccccn12)NC(=O)NC1CCCC1 | 0 | -5 | -1 | -2 | -3 | /
CCOc1ccc(-n2ccnc(SCC(=O)Nc3cccc(OC)c3)c2=O)cc1 | 0 | 2 | 39* | 4 | 12 | 42*
CCCCCc1ccc(NC(=O)OCCCN2CCC3(CCC(c4ccccc4)CC3)C2=O)cc1 (stereo unspecified) | -7 | 7 | 1 | / | 1 | /
C/C=C\C=C/C(=O)Nc1cccc(C2=NOC3(C2)C[C@H](C(N)=O)N(C(=O)CC)C3)c1 (stereo partly specified) | -2 | 15 | 9 | 4 | -29 | /
